Measured values reported in ChEMBL document CHEMBL5653630, “Activation of the p53-MDM4 regulatory axis defines the anti-tumour response to PRMT5 inhibition through its role in regulating cellular splicing” (Sci Rep, 2018).
Blank lines part the entries; values can stand above or below the compound they belong to. Active and inactive are the calls of the source. The rule behind the calls is not given here.

Experiments:
KMS-11 = experiment: Antiproliferative activity against human KMS-11 cells assessed as cell growth inhibition incubated for 6 days by celltiter-glo assay; assay type: functional; settings: KMS-11, 144 h, time 6 day
Method in brief: (§1)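 Cells seeded in 384-well plates at an optimized density and held 24 h. CellTiter-Glo luminescence read at Day 0 and Day 6. Four-parameter fit. gIC50 = midpoint of the growth window between DMSO and T0. Curves required ≥1.5 population doublings.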

JVM-2 = experiment: Induction of cell cycle arrest in human JVM-2 cells assessed as increase in 2n cell population measured upto 5000 nM measured for 3 days by propidium iodide staining based flow cytometric analysis; assay type: functional; settings: time 3.0 day
MCF7 = experiment: Antiproliferative activity against human MCF7 cells assessed as cell growth inhibition incubated for 6 days by celltiter-glo assay; assay type: functional; settings: MCF7, 144 h, time 6 day; method in brief: as §1
K562 = experiment: Antiproliferative activity against human K562 cells assessed as cell growth inhibition incubated for 10 days; assay type: functional; settings: K562, 240 h, time 10 day
Method in brief: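 Eurofins-panel 10-day assay in 384-well plates. Cells grown in RPMI-1640 with 10% FBS, 2 mM L-alanyl-L-glutamine and 1mM Na pyruvate, or a special medium, at 37°C in 5% CO₂. Compound added 24 h after seeding, 10-point 3.16-fold series in 0.1% DMSO. Medium replaced and compound re-dosed at 168 h. Nuclei fixed and stained after 240 h, then imaged to give a relative cell count. gIC50 is the concentration giving growth midway between untreated and time-zero counts, from a 4-parameter fit.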

COLO 201 = experiment: Antiproliferative activity against human COLO201 cells assessed as cell growth inhibition incubated for 10 days; assay type: functional; settings: COLO 201, 240 h, time 10 day
Method in brief: (§2)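 Cells kept in RPMI-1640 with 10% FBS, 2 mM L-alanyl-L-glutamine and 1 mM Na pyruvate (or a special medium) at 37°C, 5% CO2. Compound added 24 h after seeding, 10 concentrations in 3.16-fold dilution, 0.1% DMSO final. Medium replaced and cells re-dosed at 168 h; 240 h incubation. Nuclei fixed, dye-stained and imaged. gIC50 = growth midway between untreated and time-zero cell counts, from a 4-parameter fit.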

RKO = experiment: Antiproliferative activity against human RKO cells assessed as cell growth inhibition incubated for 10 days; assay type: functional; settings: 240 h, time 10 day
SW48 = experiment: Antiproliferative activity against human SW48 cells assessed as cell growth inhibition incubated for 10 days; assay type: functional; settings: SW48, 240 h, time 10 day
HT = experiment: Antiproliferative activity against human HT cells assessed as cell growth inhibition incubated for 10 days; assay type: functional; settings: 240 h, time 10 day
Method in brief: (§3)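 Outsourced panel run in 384-well plates. Cells were grown in RPMI-1640/10% FBS or a special medium at 37°C, 5% CO2. Compound was added 24 h after seeding as a 10-point, 3.16-fold series in 0.1% DMSO. Medium was refreshed and cells re-dosed at 168 h, with a time-zero plate kept. At 240 h cells were fixed, nuclei stained and imaged. gIC50 is growth midway between untreated and time zero, from a 4-parameter fit.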

T98G = experiment: Antiproliferative activity against human T98G cells assessed as cell growth inhibition incubated for 10 days; assay type: functional; settings: 240 h, time 10 day
CAKI-2 = experiment: Antiproliferative activity against human CAKI-2 cells assessed as cell growth inhibition incubated for 10 days; assay type: functional; settings: CAKI-2, 240 h, time 10 day; method in brief: as §2
Hs 294T = experiment: Antiproliferative activity against human Hs294T cells assessed as cell growth inhibition incubated for 10 days; assay type: functional; settings: 240 h, time 10 day
Method in brief: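 Eurofins panel, 384-well. Cells kept in RPMI-1640 with 10% FBS, 2 mM L-alanyl-L-glutamine and 1 mM Na pyruvate, or in a special medium, at 37°C under 5% CO2. Compound added 24 h after seeding as 10 concentrations in 3.16-fold steps, 0.1% DMSO final. Medium replaced and compound re-dosed at 168 h. After 240 h, cells fixed and nuclei stained for imaging. gIC50 = growth midway between untreated cells and time-zero count.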

SH-4 = experiment: Antiproliferative activity against human SH-4 cells assessed as cell growth inhibition incubated for 10 days; assay type: functional; settings: SH-4, 240 h, time 10 day
MC-IXC = experiment: Antiproliferative activity against human MC-IXC cells assessed as cell growth inhibition incubated for 10 days; assay type: functional; settings: 240 h, time 10 day
SK-N-AS = experiment: Antiproliferative activity against human SK-N-AS cells assessed as cell growth inhibition incubated for 10 days; assay type: functional; settings: 240 h, time 10 day
NCI-H441 = experiment: Antiproliferative activity against human NCI-H441 cells assessed as cell growth inhibition incubated for 10 days; assay type: functional; settings: NCI-H441, 240 h, time 10 day
CFPAC-1 = experiment: Antiproliferative activity against human CFPAC-1 cells assessed as cell growth inhibition incubated for 10 days; assay type: functional; settings: CFPAC-1, 240 h, time 10 day; method in brief: as §2
PC-3 = experiment: Antiproliferative activity against human PC-3 cells assessed as cell growth inhibition incubated for 10 days; assay type: functional; settings: PC-3, 240 h, time 10 day
[1] = Antiproliferative activity against human BM-1604 cells assessed as cell growth inhibition incubated for 10 days; assay type: functional; settings: BM-1604, 240 h, time 10 day; method in brief: as §2
U2OS = experiment: Antiproliferative activity against human U2OS cells assessed as cell growth inhibition incubated for 10 days; assay type: functional; settings: 240 h, time 10 day
SW684 = experiment: Antiproliferative activity against human SW684 cells assessed as cell growth inhibition incubated for 10 days; assay type: functional; settings: SW684, 240 h, time 10 day
DMS-273 = experiment: Antiproliferative activity against human DMS-273 cells assessed as cell growth inhibition incubated for 10 days; assay type: functional; settings: DMS-273, 240 h, time 10 day; method in brief: as §3
NCI-H446 = experiment: Antiproliferative activity against human NCI-H446 cells assessed as cell growth inhibition incubated for 10 days; assay type: functional; settings: NCI-H446, 240 h, time 10 day
CAL-62 = experiment: Antiproliferative activity against human CAL-62 cells assessed as cell growth inhibition incubated for 10 days; assay type: functional; settings: CAL-62, 240 h, time 10 day; method in brief: as §2
[2] = target: Protein arginine N-methyltransferase 5 (Homo sapiens) (UniProt O14744); experiment: Inhibition of PRMT5 in human Z138 cells assessed as effect on hnRNP level by measuring fold change by LC-MS/MS analysis relative to control; assay type: cell-based
[3] = target: Protein arginine N-methyltransferase 5 (Homo sapiens) (UniProt O14744); experiment: Inhibition of PRMT5 in human Z138 cells expressing full length MDM4 at 1 to 100000 nM incubated for 3 to 6 days; assay type: cell-based; settings: dose 1-100000 nM, time 3-6 day
[4] = target: Protein arginine N-methyltransferase 5 (Homo sapiens) (UniProt O14744); experiment: Inhibition of PRMT5 in human Z138 cells expressing full length MDM4 assessed as effect on p53 level at 1 uM incubated for 4 days by Western blot analysis; assay type: cell-based; settings: time 4.0 day
[5] = target: Protein arginine N-methyltransferase 5 (Homo sapiens) (UniProt O14744); experiment: Inhibition of PRMT5 in p53 knockout human Z138 cells effect on p53 expression at 500 nM incubated for 3 to 11 days by Western blot analysis; assay type: cell-based; settings: time 3-11 day

Sequence of Protein arginine N-methyltransferase 5 (Homo sapiens) (O14744 whole entry): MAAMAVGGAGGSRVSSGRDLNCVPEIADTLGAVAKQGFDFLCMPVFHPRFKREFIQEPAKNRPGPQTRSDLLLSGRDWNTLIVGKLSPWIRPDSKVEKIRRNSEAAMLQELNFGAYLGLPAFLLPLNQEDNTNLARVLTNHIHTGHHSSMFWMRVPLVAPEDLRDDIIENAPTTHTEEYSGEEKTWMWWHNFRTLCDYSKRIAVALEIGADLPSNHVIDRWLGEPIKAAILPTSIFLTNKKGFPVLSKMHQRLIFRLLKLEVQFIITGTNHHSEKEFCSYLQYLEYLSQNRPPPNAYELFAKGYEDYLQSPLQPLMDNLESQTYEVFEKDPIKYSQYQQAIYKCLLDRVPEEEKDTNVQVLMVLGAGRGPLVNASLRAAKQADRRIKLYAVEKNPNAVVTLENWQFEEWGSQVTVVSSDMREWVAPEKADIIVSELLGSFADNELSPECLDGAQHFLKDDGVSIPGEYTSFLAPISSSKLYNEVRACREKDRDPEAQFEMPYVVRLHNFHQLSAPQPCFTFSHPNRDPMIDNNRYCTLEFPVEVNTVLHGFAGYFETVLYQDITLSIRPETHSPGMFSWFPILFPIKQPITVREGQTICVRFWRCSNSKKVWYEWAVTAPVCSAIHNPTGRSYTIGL

SMILES: CC(=O)N1CCC(Nc2cc(C(=O)NC[C@H](O)CN3CCc4ccccc4C3)ncn2)CC1 [PEMRAMETOSTAT]
- GI50 (KMS-11): 66 nM
- Activity (JVM-2): Active

- GI50 (MCF7): 215 nM
- GI50 (K562): 146 nM
- GI50 (COLO 201): 49.6 nM
- GI50 (SW48): 10000 nM
- GI50 (SK-N-AS): 31.9 nM
- GI50 (NCI-H441): 556 nM
- GI50 (PC-3): 873 nM
- GI50 (U2OS): 485 nM
- GI50 (SW684): 1170 nM
- GI50 (NCI-H446): 570 nM
- fold change (FC) [2]: -5.3
- inhibition [3]: inactive
- inhibition [4]: inactive
- inhibition [5]: inactive
SMILES: O=C(NC[C@H](O)CN1CCc2ccccc2C1)c1ccnc(NC2CCC2)c1
- GI50 (RKO): 772 nM
- GI50 (HT): 206 nM
- GI50 (T98G): 27.3 nM
- GI50 (CAKI-2): 114 nM
- GI50 (Hs 294T): 12.3 nM
- GI50 (SH-4): 75.2 nM
- GI50 (MC-IXC): 615 nM
- GI50 (CFPAC-1): 52.3 nM
- GI50 [1]: 142 nM
- GI50 (DMS-273): 298 nM
- GI50 (CAL-62): 253 nM
